# Source: ChEMBL document CHEMBL4145471, “New 1,5 and 2,5-disubstituted tetrazoles-dependent activity towards surface barrier of Candida albicans” (Eur J Med Chem, 2018)
# What was measured:
# Candida albicans [1] = assay: Antifungal activity against Candida albicans ATCC 90028 assessed as metabolic activity at 20 ug/ml after 48 hrs in presence of 2.5 ug/ml fluconazol by XTT assay relative to control
# Candida albicans [2] = assay: Antifungal activity against Candida albicans ATCC 90028 assessed as inhibition of metabolic activity at 1.25 ug/ml after 48 hrs in presence of 20 ug/ml fluconazol by XTT assay relative to control; format: functional; details: values are per cent of control
# Outline: (§1)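 Checkerboard against strain ATCC 90028, inoculum per M27-A3: fluconazole 80-1.25 µg/mL on one axis, tetrazole 80-1.25 µg/mL on the other. Plates at 35°C for 48 h, then XTT metabolic reduction read at 475 nm (660 nm reference). Activity is the drop in mean absorbance against untreated growth control. FICs and their summed FIC index are taken at 50% reduction in metabolic activity.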
# Candida albicans [3] = assay: Antifungal activity against Candida albicans ATCC 90028 assessed as metabolic activity at 80 ug/ml after 48 hrs in presence of 2.5 ug/ml fluconazol by XTT assay relative to control
# Candida albicans [4] = assay: Antifungal activity against Candida albicans ATCC 90028 assessed as inhibition of metabolic activity at 10 ug/ml after 48 hrs in presence of 2.5 ug/ml fluconazol by XTT assay relative to control; format: functional; details: values are per cent of control
# Outline: (§2)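 C. albicans ATCC 90028 in checkerboard: fluconazole serial dilutions (80-1.25 µg/mL) crossed with tetrazole (80-1.25 µg/mL final), M27-A3 inoculum in RPMI 1640, 35°C for 48 h. Metabolic activity measured by XTT reduction, read at 475 nm (660 nm reference). Activity expressed relative to untreated growth control absorbance.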
# Candida albicans [5] = assay: Antifungal activity against Candida albicans ATCC 90028 at 4 ug/ml after 18 hrs relative to control; format: functional
# Outline: (§3)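 Planktonic broth microdilution per M27-A3 in MOPS-buffered RPMI 1640 (pH 7.0), final inoculum 1.8×10^3 cells/mL, compounds 0.0313–16 µg/mL from 1600 µg/mL stocks in ethanol or DMSO. Incubated at 35°C without agitation; OD405 read at 18 and 48 h. % inhibition was derived from test, sterility (no inoculum) and solvent growth-control wells. Amphotericin B at 0.5 µg/mL served as the 100% control.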
# Candida albicans [6] = assay: Synergistic antifungal activity against Candida albicans ATCC 90028 at 10 ug/ml after 48 hrs in presence of 80 ug/ml fluconazol by checkerboard assay relative to control; format: functional
# Outline: (§4)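 Checkerboard in C. albicans ATCC 90028, inoculum prepared per CLSI M27-A3 in RPMI. Fluconazole serially diluted 80-1.25 µg/mL across the plate against the partner compound at 80-1.25 µg/mL final. Incubated 48 h at 35°C. Metabolic activity read by XTT reduction at 475 nm (660 nm reference), given as % of the untreated growth control.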
# Candida albicans [7] = assay: Synergistic antifungal activity against Candida albicans ATCC 90028 at 2.5 ug/ml after 48 hrs in presence of 20 ug/ml fluconazol by checkerboard assay relative to control; format: functional
# Outline: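 Checkerboard microdilution (M27-A3) on C. albicans ATCC 90028 in RPMI 1640: fluconazole (80-1.25 µg/mL) crossed with tetrazole (80-1.25 µg/mL final), incubated at 35°C for 48 h. Growth by OD405 at 18 and 48 h, endpoint taken as 100% inhibition. FIC index = sum of the two agents' FICs; <1 synergism, >1 antagonism.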
# Candida albicans [8] = assay: Antifungal activity against Candida albicans ATCC 90028 assessed as inhibition of metabolic activity at 10 ug/ml after 48 hrs in presence of 20 ug/ml fluconazol by XTT assay relative to control; format: functional; details: values are per cent of control
# Outline: as §1
# Candida albicans [9] = assay: Synergistic antifungal activity against Candida albicans ATCC 90028 assessed as fluconazol FIC at 1.25 to 80 ug/ml after 48 hrs by checkerboard assay; format: functional
# Outline: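 Checkerboard per M27-A3 against ATCC 90028: fluconazole at 80–1.25 µg/mL horizontally and partner compound at 80–1.25 µg/mL vertically, 100 µL yeast inoculum per well, 35°C for 48 h. After 48 h, metabolic activity was measured by XTT reduction at 475 nm (660 nm reference) relative to untreated growth control. FIC index is the sum of the FICs; <1 was defined as synergism and >1 as antagonism.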
# Candida albicans [10] = assay: Antifungal activity against Candida albicans ATCC 90028 assessed as inhibition of metabolic activity at 2.5 ug/ml after 48 hrs in presence of 80 ug/ml fluconazol by XTT assay relative to control; format: functional; details: values are per cent of control
# Outline: as §2
# Candida albicans [11] = assay: Antifungal activity against Candida albicans ATCC 90028 assessed as metabolic activity at 40 ug/ml after 48 hrs in presence of 80 ug/ml fluconazol by XTT assay relative to control
# Candida albicans [12] = assay: Antifungal activity against Candida albicans ATCC 90028 assessed as inhibition of metabolic activity at 10 ug/ml after 48 hrs in presence of 10 ug/ml fluconazol by XTT assay relative to control; format: functional; details: ATCC 90028, 48 h, values are per cent of control
# Outline: as §1
# Candida albicans [13] = assay: Antifungal activity against Candida albicans ATCC 90028 assessed as metabolic activity at 80 ug/ml after 48 hrs in presence of 10 ug/ml fluconazol by XTT assay relative to control
# Candida albicans [14] = assay: Antifungal activity against Candida albicans ATCC 90028 assessed as inhibition of metabolic activity at 10 ug/ml after 48 hrs in presence of 1.25 ug/ml fluconazol by XTT assay relative to control; format: functional; details: values are per cent of control
# Outline: as §1
# Candida albicans [15] = assay: Synergistic antifungal activity against Candida albicans ATCC 90028 at 40 ug/ml after 48 hrs in presence of 10 ug/ml fluconazol by checkerboard assay relative to control; format: functional
# Outline: as §4
# Candida albicans [16] = assay: Synergistic antifungal activity against Candida albicans ATCC 90028 at 80 ug/ml after 48 hrs in presence of 10 ug/ml fluconazol by checkerboard assay relative to control; format: functional
# Outline: as §4
# Candida albicans [17] = assay: Antifungal activity against Candida albicans ATCC 90028 at 0.0625 ug/ml after 48 hrs relative to control; format: functional
# Outline: as §3
# Candida albicans [18] = assay: Antifungal activity against Candida albicans ATCC 90028 assessed as metabolic activity at 80 ug/ml after 48 hrs in presence of 40 ug/ml fluconazol by XTT assay relative to control
# Candida albicans [19] = assay: Antifungal activity against Candida albicans ATCC 90028 assessed as inhibition of metabolic activity at 1.25 ug/ml after 48 hrs in presence of 10 ug/ml fluconazol by XTT assay relative to control; format: functional; details: values are per cent of control
# Outline: as §1
# Candida albicans [20] = assay: Synergistic antifungal activity against Candida albicans ATCC 90028 at 40 ug/ml after 48 hrs in presence of 5 ug/ml fluconazol by checkerboard assay relative to control; format: functional
# Outline: as §4
SMILES,Metabolic activity (Candida albicans [1]),residual activity (Candida albicans [2]),Metabolic activity (Candida albicans [3]),residual activity (Candida albicans [4]),Activity (Candida albicans [5]),growth inhibition (GI) (Candida albicans [6]),growth inhibition (GI) (Candida albicans [7]),residual activity (Candida albicans [8]),FIC (Candida albicans [9]),residual activity (Candida albicans [10]),Metabolic activity (Candida albicans [11]),residual activity at 10 µg/mL (Candida albicans [12]),Metabolic activity (Candida albicans [13]),residual activity (Candida albicans [14]),growth inhibition (GI) (Candida albicans [15]),growth inhibition (GI) (Candida albicans [16]),Activity (Candida albicans [17]),Metabolic activity (Candida albicans [18]),residual activity (Candida albicans [19]),growth inhibition (GI) (Candida albicans [20]),further results
ClCCCn1nnnc1-c1ccccc1Cl,81.5%,60.65%,59.43%,79.69%,99.62%,99.43%,99.53%,87.4%,5,80.42%,63.62%,75.4%,73.98%,73.65%,99.59%,99.78%,99.34%,89.73%,62.08%,98.95%,fold change (FC) (Candida albicans [9]): 5
CCOC(=O)CCn1nnc(-c2ccccc2)n1,80.61%,62.2%,64.31%,71.14%,99.96%,99.49%,99.52%,70.81%,5,72.63%,55.99%,76.2%,52.64%,90.58%,99.53%,99.84%,99.12%,97.37%,74.44%,98.93%,
Cc1ccc(-c2nnn(CCCN3CCOCC3)n2)cc1,71.88%,100%,78.22%,100%,99.75%,99.21%,98.82%,93.01%,5,84.01%,66.33%,99%,11.87%,100%,99.69%,99.8%,99.03%,100%,100%,98.83%,
